Reference: ChEMBL document CHEMBL2375271, “Antiproliferative Homoisoflavonoids and Bufatrienolides from Urginea depressa” (J Nat Prod, 2013)
pIC50: −log10 of the molar value.

Columns and labels:
[1] = Cytotoxicity against human H522-T1 cells assessed as growth inhibition after 96 hrs by CellTiter-Glo luminescence assay; assay type: functional, cell-based; settings: H522-T1, 96 h
Outline: (§1)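 Antiproliferative activity was determined against the A2058 melanoma and H522-T1 lung cancer cell lines.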

A2058 [2] = test: Cytotoxicity against human A2058 cells assessed as growth inhibition after 96 hrs by CellTiter-Glo luminescence assay; assay type: functional, cell-based; settings: A2058, 96 h; outline: as §1
A2780 [3] = test: Cytotoxicity against human A2780 cells assessed as growth inhibition; assay type: functional, cell-based
Outline: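 Drug-sensitive A2780 human ovarian cancer cell line; antiproliferative activity determined per a previously described protocol.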

A2058 [4] = test: Selectivity ratio of IC50 for human A2780 cells to IC50 for human A2058 cells; assay type: functional
A2780 [5] = test: Selectivity ratio of IC50 for human A2780 cells to IC50 for human H522-T1 cells; assay type: functional

SMILES	pIC50 [1]	pIC50 (A2058 [2])	pIC50 (A2780 [3])	Ratio IC50 (A2058 [4])	Ratio IC50 (A2780 [5])
COc1ccc(C[C@H]2COc3cc(OC)c(OC)c(OC)c3C2=O)cc1	6.13	6.16	5.87		
COc1cc2c(c(OC)c1OC)C(=O)[C@@](O)(Cc1ccc3c(c1)OCO3)CO2 [URGINEANIN D]	6.37	6.42	6.46		
C[C@@H]1O[C@@H](O[C@H]2[C@@H](O)[C@H](O[C@@H]3C=C4CC[C@@H]5[C@H](CC[C@]6(C)[C@@H](c7ccc(=O)oc7)CC[C@]56O)[C@@]4(C=O)CC3)O[C@@H](C)[C@@H]2O[C@@H]2O[C@H](CO)[C@@H](O)[C@H](O)[C@H]2O)[C@H](O)[C@H](O)[C@H]1O	7.29	7.12	7.39		
COc1cc2c(c(OC)c1OC)C(=O)[C@@](O)(Cc1ccc(O)cc1)CO2	5.17	< 5.00	5.47		
COc1cc2c(c(OC)c1OC)C(=O)[C@@H](Cc1ccc3c(c1)OCO3)CO2 [URGINEANIN E]	< 5.00	< 5.00	5.84		
C[C@@H]1O[C@@H](O[C@H]2[C@@H](O)[C@H](O[C@@H]3C=C4CC[C@@H]5[C@H](CC[C@]6(C)[C@@H](c7ccc(=O)oc7)CC[C@]56O)[C@@]4(C)CC3)O[C@@H](C)[C@@H]2O[C@@H]2O[C@H](CO)[C@@H](O)[C@H](O)[C@H]2O)[C@H](O)[C@H](O)[C@H]1O	6.96	6.74	6.95		
CC(=O)O[C@@H]1C[C@]2(O)[C@@H]3CCC4=C[C@@H](O[C@@H]5O[C@H](CO)[C@@H](O)[C@H](O)[C@H]5O)CC[C@]4(C=O)[C@H]3CC[C@]2(C)[C@H]1c1ccc(=O)oc1	7.36	7.22	7.96		
CC[C@]1(O)C[C@@H]2CN(CCc3c([nH]c4ccccc34)[C@@](C(=O)OC)(c3cc4c(cc3OC)N(C)[C@H]3[C@@](O)(C(=O)OC)[C@H](OC(C)=O)[C@]5(CC)C=CCN6CC[C@]43[C@@H]65)C2)C1 [VINBLASTINE]	8.28	8.43			
C[C@]12CC[C@H]3[C@@H](CCC4=C[C@@H](O[C@@H]5O[C@H](CO)[C@@H](O)[C@H](O)[C@H]5O)CC[C@@]43C=O)[C@@]1(O)CC[C@@H]2c1ccc(=O)oc1	7.47	7.32	7.62		
COc1ccc(C[C@@]2(O)COc3cc(OC)c(OC)c(OC)c3C2=O)cc1	7.15	7.17	6.49	5	5
COc1ccc(C[C@H]2COc3cc(O)cc(O)c3C2=O)cc1	< 5.00	< 5.00	4.64		
